Source: PubChem (several laboratories)
aDG glyco up – alpha-DG glycosylation activation | Pro5-aDG cells, alpha-DG glycosylation AlphaScreen (IIH6); 0% Pro5, 100% B10-LARGE cell signal | activation, % at 10 µM | hit rate 0.22% among 360,000 | AID 624168;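 active = activation of at least 8% versus controls, or a plate z-score of at least 8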;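 note: Pro5 are CHO cells carrying HIG-tagged alpha-DG that lacks glycosylation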
proCasp7 act – counter-screen for procaspase-3 activators: activators of human procaspase-7 | P55210 | recombinant procaspase-7, Ac-DEVD-pNA absorbance 405 nm; D23A/D198A/D206A triple mutant, cannot self-cleave; scale: DMSO 0, 5 µM enzyme 100 | activation, % at 8.5 µM | hit rate 0.093% among 330,000;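 active = percent activation above the screen-wide mean plus 3 SD, cut at about 25% in these data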
Target sequence (P55210 whole entry D23A/D198A/D206A): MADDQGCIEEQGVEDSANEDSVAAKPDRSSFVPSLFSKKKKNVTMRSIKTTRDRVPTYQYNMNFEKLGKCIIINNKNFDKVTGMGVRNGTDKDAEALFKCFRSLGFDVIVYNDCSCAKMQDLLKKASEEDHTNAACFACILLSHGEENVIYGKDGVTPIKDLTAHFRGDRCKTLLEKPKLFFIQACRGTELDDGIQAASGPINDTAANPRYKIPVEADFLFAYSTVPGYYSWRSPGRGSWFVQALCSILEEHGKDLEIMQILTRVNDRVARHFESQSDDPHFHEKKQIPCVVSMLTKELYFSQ
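signal = Epi-absorbance of released pNA at 405 nm, two timepoints | assay system = Uncleavable procaspase-7 mutant enzyme | reagent = Ac-DEVD-pNA substrate, 400 µM as added | times = 1 h enzyme–compound preincubation and 2 h substrate reaction, both 25 °C | benchmarks = low DMSO alone, high DMSO plus 5 µM PC-7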
procasp3 activ – activators of human procaspase-3. P42574. recombinant procaspase-3 D3A, Ac-DEVD-pNA absorbance 405 nm. activation, % at 8.5 µM. hit rate 0.11% among 330,000. AID 463141;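 active = activation above the mean of all tested compounds plus 3 SD, cut at about 21% in these data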;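 note: 0% = DMSO alone and 100% = DMSO wells spiked with extra 5 µM PC-3 D3A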
Target sequence (P42574 whole entry D9A/D28A/D175A): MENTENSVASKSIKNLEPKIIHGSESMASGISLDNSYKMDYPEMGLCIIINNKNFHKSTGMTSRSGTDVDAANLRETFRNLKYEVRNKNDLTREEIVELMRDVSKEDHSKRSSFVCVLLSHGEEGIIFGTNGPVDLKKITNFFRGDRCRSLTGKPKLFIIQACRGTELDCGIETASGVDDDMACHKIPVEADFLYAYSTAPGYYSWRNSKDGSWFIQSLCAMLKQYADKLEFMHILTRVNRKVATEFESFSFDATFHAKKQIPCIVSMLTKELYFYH
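assay system = Procaspase-3 D3A mutant | signal = absorbance at 405 nm, 0 and 120 min | times = 1 h preincubation plus 2 h reaction at 25 °C | repeats = single replicate | read-out = % activation between DMSO and enzyme-spiked controls | medium = Zinc-free HEPES saline buffer with Triton X-100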
GRIN3A LBD mod – modulates the human NR3A ligand-binding domain. NR3A LBD differential scanning fluorimetry, Tm shift; 0% = protein alone, 100% = glycine-bound protein. Tm shift relative to glycine control, % at 25 µM. hit rate 2.5% among 340,000;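 active = melting temperature shift of at least 10% of the positive control shift, at one fixed dose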
MPTP inh – blocks calcium-induced mitochondrial swelling; inhibition, % at 10 µM; isolated mouse mitochondria, Ca2+ swelling absorbance, 30 min; hit rate 1.4% among 360,000;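 active = inhibition of 50% or more, scaled per plate between neutral and stimulator controls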;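 note: 0% = DMSO wells given calcium and 100% = 1 mM EGTA wells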
The depositor's hits bear a star. Most compounds without a hit are left out; they make up all but 3.7% or so of the library.

What do the screens show for `COc1ccc(C(CNC(=O)c2ccc(NS(=O)(=O)c3ccc(F)c(C)c3)cc2)N2CCCC2)cc1` (configuration not stated)?
aDG glyco up: 0; GRIN3A LBD mod: 0; MPTP inh: -2

How did O=c1nc(-c2ccccc2)c2ccccc2[nH]1 do in these assays?
aDG glyco up: 0; proCasp7 act: -7; procasp3 activ: 5; GRIN3A LBD mod: 12*; MPTP inh: -1

Results for Cc1[nH]n(-c2ccccc2)c(=O)c1C1(C(F)(F)F)C(=O)N(c2ccccc2)C2=C1C(=O)CC(C)(C)C2 (configuration not stated) ?
aDG glyco up: 0; proCasp7 act: 8; procasp3 activ: 2; GRIN3A LBD mod: 13*; MPTP inh: -1

How did CCOc1ccc(Nc2nc(N)c3ccccc3n2)cc1 do in these assays?
aDG glyco up: 0; GRIN3A LBD mod: 28*; MPTP inh: -1

Results for CCCCN1C(=O)C(CC(=O)NC2CC2)CC(C(=O)N(CC)CC)=C1C (configuration not stated) ?
aDG glyco up: 0; MPTP inh: 2

Results for CSc1cccc(NS(=O)(=O)c2ccccc2)c1 ?
aDG glyco up: 0; proCasp7 act: 5; procasp3 activ: 3; GRIN3A LBD mod: 20*; MPTP inh: -1

What do the screens show for `Cn1cc(/C=C2\SC(=S)N(NC(=O)c3ccccc3Cl)C2=O)c2ccccc21`?
aDG glyco up: 0; proCasp7 act: -22; procasp3 activ: -16; GRIN3A LBD mod: 12*; MPTP inh: 0

Results for CCC1CCCCN1S(=O)(=O)c1ccc(C(=O)Nc2nnc(C3CC3)o2)cc1 (configuration not stated) ?
aDG glyco up: 0; proCasp7 act: -5; procasp3 activ: -3; GRIN3A LBD mod: -1; MPTP inh: -4

How did O=C(/C=C/c1cccs1)c1ccc([N+](=O)[O-])cc1 do in these assays?
aDG glyco up: 0; proCasp7 act: -1; procasp3 activ: 0; GRIN3A LBD mod: 1; MPTP inh: 4

Results for CCCCNc1ccc2c3c(cccc13)C(=O)N(CCCC)C2=O ?
aDG glyco up: 2; GRIN3A LBD mod: 11*; MPTP inh: 49

How did COc1ccc(/C=N\NC(=O)c2cc3c(ccc4ccccc43)o2)cc1O do in these assays?
aDG glyco up: 0; GRIN3A LBD mod: 25*; MPTP inh: -1

Results for C=CCSc1nc(-c2ccccc2)c2cc(Cl)ccc2n1 ?
aDG glyco up: 0; proCasp7 act: 11; procasp3 activ: -2; GRIN3A LBD mod: -1; MPTP inh: 2

How did COc1cc(/C=N/NC(=O)c2cccc(S(=O)(=O)N3CCCC3)c2)ccc1O do in these assays?
aDG glyco up: 0; proCasp7 act: -5; procasp3 activ: 9; GRIN3A LBD mod: 15*; MPTP inh: 0

Results for N#Cc1cccc(NC(=O)C2SC(=Nc3ccccc3)C(C(=O)N3CCOCC3)=C2N)c1 (configuration not stated) ?
aDG glyco up: 0; proCasp7 act: 0; procasp3 activ: 2; GRIN3A LBD mod: 1; MPTP inh: 1

Results for COc1cccc(N=C2NC(=O)/C(=C/c3cc([N+](=O)[O-])ccc3O)S2)c1 ?
aDG glyco up: 0; proCasp7 act: 2; procasp3 activ: -2; GRIN3A LBD mod: -7; MPTP inh: 0

How did Cc1ccc2c(c1)C(=O)CC(c1ccc3c(c1)OCCO3)O2 (configuration not stated) do in these assays?
aDG glyco up: 0; proCasp7 act: -12; procasp3 activ: 2; GRIN3A LBD mod: 1; MPTP inh: 0

Results for S=c1nc(NCc2cccc(Cl)c2)c2ccccc2[nH]1 ?
aDG glyco up: 0; proCasp7 act: 1; procasp3 activ: -3; GRIN3A LBD mod: 15*; MPTP inh: 1

Results for C=CCNc1ncnc2c1ncn2[C@H]1CN(Cc2cccs2)C[C@@H](CO)O1 ?
aDG glyco up: 0; MPTP inh: -2

Results for COC(=O)[C@H](CC(C)C)NC(=O)Cn1cnc(C(=O)Nc2ccc(C)c(C)c2)n1 ?
aDG glyco up: 0; proCasp7 act: 9; procasp3 activ: -1; GRIN3A LBD mod: 2; MPTP inh: 0

How did Nc1nonc1-n1nnc(C(=O)N/N=C/c2cccnc2)c1CSc1ccc(Cl)cc1 do in these assays?
aDG glyco up: 0; proCasp7 act: -5; procasp3 activ: 2; GRIN3A LBD mod: 12*; MPTP inh: 1

How did COc1ccccc1C/C(N)=N/OC(=O)c1cccc([N+](=O)[O-])c1 do in these assays?
aDG glyco up: 0; proCasp7 act: -4; procasp3 activ: 4; GRIN3A LBD mod: 1; MPTP inh: -2

What do the screens show for `CCN1C(=O)C(CC(=O)Nc2ccccc2Cl)N(NC(=O)c2cccc(F)c2)C1=S` (configuration not stated)?
aDG glyco up: 0; proCasp7 act: -5; procasp3 activ: -7; GRIN3A LBD mod: -2; MPTP inh: 0

Results for C[C@@H](NS(=O)(=O)c1cc(Cl)ccc1F)[C@H](O)c1ccccc1 ?
aDG glyco up: 0; GRIN3A LBD mod: -1; MPTP inh: 0

Results for CC(C)(C)N1C(=O)[C@H]2[C@@H](c3ccc(Br)cc3)N3C(=O)N(c4ccccc4)C(=O)[C@@]3(Cc3ccccc3)[C@H]2C1=O ?
aDG glyco up: 1; proCasp7 act: -4; procasp3 activ: -1; GRIN3A LBD mod: -6; MPTP inh: 4

How did COc1ccc(Nc2nc(-c3cccs3)nc3ccccc23)cc1 do in these assays?
aDG glyco up: 0; proCasp7 act: 9; procasp3 activ: -3; GRIN3A LBD mod: 27*; MPTP inh: 9

Results for CN1CCC(N(C)S(=O)(=O)c2ccc(NC(=O)COc3cccc(C(F)(F)F)c3)cc2)CC1 ?
aDG glyco up: 2; proCasp7 act: 6; procasp3 activ: 10; GRIN3A LBD mod: 1; MPTP inh: 6

What do the screens show for `Cn1c(SC/C=C/c2ccccc2)nnc1-c1ccco1`?
aDG glyco up: 0; proCasp7 act: -5; procasp3 activ: 1; GRIN3A LBD mod: 12*; MPTP inh: -8

Results for Cc1ccc(S(=O)(=O)N2CCN(CC(=O)N/N=C/c3ccc(C)o3)CC2)cc1 ?
aDG glyco up: 0; proCasp7 act: 1; procasp3 activ: -6; GRIN3A LBD mod: 32*; MPTP inh: -3

Results for O=NN(CC(=O)NNc1ccccc1)CC(=O)NNc1ccccc1 ?
aDG glyco up: 0; MPTP inh: 0

What do the screens show for `O=C(CCCN1C(=O)/C(=C/c2cccs2)SC1=S)Nc1cc([N+](=O)[O-])ccc1O`?
aDG glyco up: 0; proCasp7 act: 7; procasp3 activ: 0; GRIN3A LBD mod: 2; MPTP inh: 23
